# SKKanGAS inh – S. pyogenes SKKanGAS growth inhibitors in kanamycin, primary screen, streptokinase expression inhibitor project, SKKanGAS strain, BacTiter-Glo luminescence. 6 h. inhibition, % at 7.5 µM. actives 1.3% (n = 300,000);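 active = mean replicate score, as percent of positive control median, at least 50; inconclusive = mean below 50 but one replicate at or above 50; inactive = mean and every replicate below 50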;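 also: strain carries kanamycin resistance gene driven by streptokinase promoter and grows in 40 µg/ml kanamycin; loss of luminescence reflects streptokinase promoter inhibition or plain growth inhibition; 0% = median of DMSO wells and 100% = positive control at its reference dose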
# aSyn UTR inh – MLPCN primary screen, SNCA 5' untranslated region; alpha-synuclein 5'UTR reporter, inhibitor activity; actives 0.82% (n = 300,000); inhibition, % (tested at 7.5 µM); AID 1813, 2009; in the data active = inhibition above about 60%; inconclusive = no clear call, values can overlap the other calls;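 also: H4 neuroglioblastoma cells stably carrying SNCA 5'UTR luciferase fusion; 0% = DMSO wells and 100% = positive control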
# T cruzi repl – inhibitors of intracellular T. cruzi growth, primary screen, luminescence, NIH3T3 host cells. T. cruzi beta-gal in NIH3T3, 90 h. inhibition, % (concentration not given with the values). actives 1.4% (n = 300,000);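 active = mean inhibition across valid replicates above about 55%, limit read from the data; inconclusive = mean below that limit but half or more replicates reach it; inactive = mean below it, under half of replicates reach it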;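 also: signal also drops with host cell toxicity which is not excluded here; 0% = plate median of DMSO wells and 100% = zero luminescence signal; higher percent means less beta-gal luminescence so fewer parasites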
#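 System: Mouse NIH/3T3 fibroblasts infected with β-gal-expressing T. cruzi Tulahuen C4 | Quantity: NIH/3T3 cells, 5,000 per well | Reagent: 5000 reporter trypomastigotes per well | Dosing: Compound pinned at 50 nL/well, DMSO | Schedule: 3 h host attachment, then at least 90 h co-culture | Detection: GalScreen luminescence, 60 min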
# CSC inhib – cancer stem cell viability inhibitors, primary screen, luminescence | cancer stem cell-like cells viability | inhibition, % at 7.5 µM | actives 1.1% (n = 300,000) | AID 2717, 2010; in the data active = inhibition above about 75%; inconclusive = no clear call, values can overlap the other calls; tested in HMLE shEcad cells
# Mdm2 MdmX PPI – inhibitors of human Mdm2-MdmX association, primary screen, cell-based, luminescence, split luciferase, SaOS-2, uHTS | Protein Mdm4 (Homo sapiens) + E3 ubiquitin-protein ligase Mdm2 (Homo sapiens), … | SaOS-2 split-luciferase Mdm2/MdmX complementation | inhibition, % at 8 µM | actives 3% (n = 330,000);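 active = inhibition of at least 50% at 8 µM in the primary screen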
# Target sequence (O15151 whole entry, looked up): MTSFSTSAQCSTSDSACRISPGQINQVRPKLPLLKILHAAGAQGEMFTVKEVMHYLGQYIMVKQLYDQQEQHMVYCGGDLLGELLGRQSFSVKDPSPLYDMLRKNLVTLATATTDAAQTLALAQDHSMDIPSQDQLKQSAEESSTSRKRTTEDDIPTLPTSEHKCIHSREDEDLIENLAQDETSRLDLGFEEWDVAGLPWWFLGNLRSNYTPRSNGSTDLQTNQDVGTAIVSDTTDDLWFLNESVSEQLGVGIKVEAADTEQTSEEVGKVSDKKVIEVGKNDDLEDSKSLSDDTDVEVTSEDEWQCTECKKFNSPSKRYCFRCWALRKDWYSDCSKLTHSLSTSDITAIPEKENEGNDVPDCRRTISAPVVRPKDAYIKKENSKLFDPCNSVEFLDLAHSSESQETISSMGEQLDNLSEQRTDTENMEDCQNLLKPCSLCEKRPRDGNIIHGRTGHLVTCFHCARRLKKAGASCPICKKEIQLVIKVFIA
# Target sequence (Q00987 whole entry, looked up): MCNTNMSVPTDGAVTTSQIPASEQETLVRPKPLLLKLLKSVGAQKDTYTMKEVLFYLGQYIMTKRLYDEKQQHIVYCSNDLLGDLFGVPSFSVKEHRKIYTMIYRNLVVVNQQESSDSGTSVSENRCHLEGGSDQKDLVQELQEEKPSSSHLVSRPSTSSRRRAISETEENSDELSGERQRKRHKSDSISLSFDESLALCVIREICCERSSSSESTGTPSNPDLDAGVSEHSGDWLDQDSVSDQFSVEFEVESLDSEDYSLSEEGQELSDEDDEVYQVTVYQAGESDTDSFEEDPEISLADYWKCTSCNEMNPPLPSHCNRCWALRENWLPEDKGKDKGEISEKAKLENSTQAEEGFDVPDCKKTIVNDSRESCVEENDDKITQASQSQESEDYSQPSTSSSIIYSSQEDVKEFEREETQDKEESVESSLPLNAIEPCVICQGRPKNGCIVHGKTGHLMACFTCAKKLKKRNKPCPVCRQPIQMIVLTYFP
# Mdm2 MdmX conf – Mdm2-MdmX complex disruptors, retested hits, confirmation, luminescence, single concentration; actives 55% (n = 10,000); inhibition, % at 8 µM; shares compounds with Mdm2 MdmX PPI; Mdm2-MdmX binding, luminescent assay; in the data active = inhibition above about 40%
# FLuc counter – full-length luciferase signal inhibition, confirmation, counter-screen for Mdm2/MdmX interaction inhibitor project, cell-based, single concentration, SaOS-2; shares compounds with Mdm2 MdmX PPI; SaOS-2 full-length luciferase counterscreen, luminescence; inhibition, % at 8 µM; actives 77% (n = 6,200); AID 504607, 2011;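 active = mean inhibition at 8 µM reaching about 37%, which flags the compound as non-specific, limit read from the data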;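 also: p53-null SaOS-2 cells with luciferase driven by a doxycycline-inducible promoter; compound on cells about two nights before reading with doxycycline added after day one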
# Active calls of the source: *; ? = inconclusive; nt = not tested or not shown. Shown are actives, neighbours in structure and some others; about 5.4% of the full set was active somewhere.
SMILES,SKKanGAS inh,aSyn UTR inh,T cruzi repl,CSC inhib,Mdm2 MdmX PPI,Mdm2 MdmX conf,FLuc counter
Cn1nc(-c2ccccc2)c(CSc2ccccc2Cl)c1Cl,75*,9,12,8,53*,65*,56*
CN1CCc2c(sc(NC(=O)c3ccc([N+](=O)[O-])o3)c2C(N)=O)C1,20,86*,64*,44,94*,89*,55*
O=C1CC(c2ccc(Cl)cc2)CC(O)=C1C=NCCO (stereo not given),1,12,6,-15,13,nt,nt
Cc1ccccc1Nc1nc(N)nc(CCl)n1,7,-5,7,-5,94*,91*,40*
COc1ccc(/C=N/NC(N)=S)cc1,-4,-4,-1,-2,12,nt,nt
COc1ccc(OC)c(NC(=O)CSc2ncnc3c2cnn3-c2ccccc2Cl)c1,25,-2,15,nt,-12,nt,nt
CC(=O)N1CCc2cc(C(=O)CN3CCC(C)CC3)ccc21,2,1,-1,9,-12,nt,nt
COc1ccc(CC(=O)Nc2ccc(-c3noc(-c4cc(OC)c(OC)c(OC)c4)n3)cc2)cc1,nt,nt,nt,-1,50*,52*,79*
O=C(O)c1nccnc1C(=O)Nc1ccc(Cl)cn1,-1,-17,3,1,-39,nt,nt
COc1ccc(C(=O)Nc2cc(C)nn2-c2nc3ccccc3[nH]2)c(OC)c1,36,-10,61*,-12,51*,33,nt
O=C(CNC(=O)c1ccccc1F)NNC(=O)c1ccccc1O,0,11,-18,4,18,nt,nt
Cn1c(N)c(C(=O)CSc2nnc(C3CC3)n2N)c(=O)n(C)c1=O,nt,nt,nt,nt,11,nt,nt
Cc1nsc(Nc2ccc([N+](=O)[O-])cc2)c1C#N,-2,2,-16,7,79*,55*,89*
O=C(N/N=C/c1ccc([N+](=O)[O-])o1)c1cc(-c2ccc(-c3ccccc3)cc2)nc2ccccc12,74*,76*,43,78*,64*,57*,84*
Cc1cc(C(=O)CSc2nnc(-c3ccccc3)o2)c(C)n1CC1COc2ccccc2O1 (stereo not given),6,-2,26,-20,27,nt,nt
Oc1c(I)cc(I)c2cccnc12,92*,-5,0,nt,93*,72*,39*
C[C@@]12C(=O)Nc3cc(F)ccc3C(=O)N1[C@H]1c3cc(Br)ccc3OC[C@@H]1[C@@H]2c1ccccc1,nt,nt,nt,68,56*,51*,36*
N#Cc1c(NC(=O)CSc2ncccn2)oc(-c2ccccc2)c1-c1ccccc1,20,26,11,-15,-8,nt,nt
C=CCOc1ccc(Br)cc1CNCCCN1CCOCC1,1,-23,4,-1,20,nt,nt
c1cc2c(cc1C1CCCCC1)c1c3n2CCCNC3CCC1 (stereo not given),25,87*,22,7,98*,48*,2
CC1CCc2c(sc(NC(=O)CCc3nc4ccccc4c(=O)[nH]3)c2C#N)C1 (stereo not given),nt,nt,nt,23,72*,71*,60*
C#CCNc1nc(CC)nc2c1nnn2Cc1ccccc1F,1,24,-1,-2,1,nt,nt
CCOc1ccc(Br)cc1/C(C)=N\NC1=NCCN1,5,5,1,39,70*,55*,56*
COCCCNC(=O)c1ccc2c(=O)n(Cc3ccc(Cl)cc3)c(=S)[nH]c2c1,11,11,1,-8,31,nt,nt
COc1ccc(NC(=O)CN(C)C(=O)/C=C/c2ccc(OCc3ccccc3)cc2)cc1,-4,3,-14,nt,52*,22,nt
S=c1[nH]nc(-c2cc(-c3ccccc3)n[nH]2)n1/N=C/C(Br)=C/c1ccccc1,18,-42,12,83*,100*,84*,24
CSc1nc(C2CC2)cc(-c2cccs2)c1C#N,-5,27,22,6,88*,79*,79*

# Source: PubChem (several laboratories)
